# sEH inh = soluble epoxide hydrolase (human) inhibition | recombinant human sEH enzymatic activity assay | inhibition, % at 2 µM | 91,000 compounds, 0.34% hits; in the data active = inhibition above about 80%
# Target sequence (P34913 whole entry, looked up): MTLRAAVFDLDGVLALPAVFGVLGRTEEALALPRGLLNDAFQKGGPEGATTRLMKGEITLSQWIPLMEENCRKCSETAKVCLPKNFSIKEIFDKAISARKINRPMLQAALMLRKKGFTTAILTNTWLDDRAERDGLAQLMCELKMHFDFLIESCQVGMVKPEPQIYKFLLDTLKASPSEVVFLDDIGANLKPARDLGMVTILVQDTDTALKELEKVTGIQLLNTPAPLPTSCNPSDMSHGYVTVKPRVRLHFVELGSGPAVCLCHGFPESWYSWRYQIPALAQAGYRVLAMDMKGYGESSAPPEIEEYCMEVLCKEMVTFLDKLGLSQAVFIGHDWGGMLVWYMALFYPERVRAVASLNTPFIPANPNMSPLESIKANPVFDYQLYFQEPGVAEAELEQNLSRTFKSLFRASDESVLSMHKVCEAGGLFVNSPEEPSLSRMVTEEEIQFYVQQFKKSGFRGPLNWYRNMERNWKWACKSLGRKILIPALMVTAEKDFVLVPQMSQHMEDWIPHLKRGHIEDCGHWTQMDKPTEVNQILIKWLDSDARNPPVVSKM
# sEH activator = soluble epoxide hydrolase (human) activation; P34913; purified human sEH enzymatic activity, activator screen; activation, % at 2 µM; 91,000 compounds, 0.04% hits; AID 717; in the data active = activation above about 37%
# BB579 growth dn = reduces growth of yeast BB579 in restrictive medium; S. cerevisiae BB579 growth, OD615, 48 h; inhibition, % at 10 µM; 140,000 compounds, 0.51% hits;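 active = inhibition above a set limit, 3 SD over the mean compound inhibition, cut at about 44% in these data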
#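 Material: Saccharomyces cerevisiae DeaD strain BB579, replicative lifespan model yeast; buffer or medium: CSMM-D restrictive synthetic medium containing dextrose (glucose); compound: 10 µM single dose, DMSO 0.25%; timing: 48 h compound exposure at 30 °C after 4 h preincubation; signal: turbidity as optical density at 615 nm; benchmarks: positive control amphotericin B 10 µg/mL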
# SDO1 yeast rescue = restores growth of sdo1-depleted yeast | S. cerevisiae sdo1-depleted JHY4D growth rescue, OD600 30 h; hits give high values; pdr5 snq2 efflux-pump mutant strain | z-score at 10 µM | 140,000 compounds, 0.21% hits | AID 817;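 active = z-score above 3 at both the 24 hr and the 30 hr optical density reads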;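 note: z-score against mean and SD of all compound wells on the same plate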
# Measles CPE = protection of cells from measles virus | Measles virus-infected cells, CPE protection, absorbance | protection (pct of control), % at 4 µM | 140,000 compounds, 1.5% hits; in the data active = protection mostly above about 24%, no sharp cut-off; inactive = mostly below about 26%
# Yeast life ext = yeast lifespan extension; S. cerevisiae growth with nicotinamide, OD615; deaD strain in restrictive glucose medium; inhibition of the nicotinamide effect, % at 10 µM; 130,000 compounds, 0.68% hits;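 active = inhibition above a set limit, placed 3 SD over the median of all compounds, cut at about 26% in these data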;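 note: 0% = nicotinamide-treated wells and 100% = cells grown without nicotinamide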
#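 Assay system: DeaD-strain S. cerevisiae. Medium: CSMM-D glucose medium, restrictive. Reagent: nicotinamide, 1.5 mM, co-present with compound. Compound: 10 µM single point, 0.25% DMSO. Schedule: culture preincubation 4 h, compound exposure 48 h, both 30 °C. Detection: absorbance at 615 nm.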
# Starred values were filed as active, the others as inactive; nt = no result given. Shown are actives, neighbours in structure and some others; about 3% of the full set was active somewhere.
SMILES,sEH inh,sEH activator,BB579 growth dn,SDO1 yeast rescue,Measles CPE,Yeast life ext
CN1CCN(/N=C/c2nc(-c3ccccc3Cl)n3ccccc23)CC1,nt,nt,-12,0.83,9,-3
CN1CCN(/N=C/c2cccc(Cl)c2Cl)CC1,nt,nt,-40,0.52,6,30*
Fc1ccc(-c2nnn(Cc3nc4ccccc4s3)n2)cc1,-8,9,-28,-0.92,46*,2
O=C(COc1ccc2ccccc2c1)NCCNC(=O)COc1ccc2ccccc2c1,-4,0,-63,-0.64,85*,5
CCOC(CCNC(=O)c1cn(-c2cccc(C)n2)cn1)OCC,4,-5,-18,1,34*,-16
Cc1ccc2[nH]c(=O)c(CN(Cc3cccs3)Cc3nnnn3CC3CCCO3)cc2c1 (stereo not drawn),8,-8,-57,0.4,6,3
CCCCC1C(=O)N(c2ccccc2)N(c2ccccc2)C1=O,nt,nt,-24,-0.45,60*,28*
Cc1nnn(C23CC4CC(CC(C(=O)NN)(C4)C2)C3)n1,nt,nt,-39,0.79,33*,4
O=C(/C=C/c1ccccc1)CC(O)(c1ccccc1)C(F)(F)C(F)F (stereo not drawn),-10,6,-42,-1.9,14,40*
N#Cc1cc2c(nc1SCC(=O)Nc1nccs1)CCCCC2,-8,10,-42,-1.5,34*,11
CCOc1cc(/C=C\[N+](=O)[O-])ccc1OCC(=O)Nc1ccccc1C,-4,5,-42,-1.1,4,92*
CN(C)CCCOc1nc2c(c(=O)n(C)c(=O)n2C)n1C,0,2,-15,1.2,7,nt
Cc1ccc(NC(=O)CN2CCC(NC(=O)Cc3ccccc3)CC2)cc1C,-30,26,-47,1.5,12,-17
c1ccc2c3c([nH]c2c1)-c1[nH]ncc1CC3,-2,0,-12,-0.37,25,-13
CN(c1ccc(C(=O)NCCSCc2ccco2)cc1)S(C)(=O)=O,20,-20,-6,0.16,6,-3
NS(=O)(=O)c1ccc(NCc2cc(Cl)ccc2OCc2ccccc2F)cc1,1,0,-30,-1.1,3,-16
Cc1ccc(NC(=S)N(Cc2ccco2)C2CCN(C(C)C)CC2)cc1,nt,nt,-51,0.39,39*,1
COc1ccccc1N1CCN(C(CNS(=O)(=O)c2ccccc2)c2cccnc2)CC1 (stereo not drawn),-3,5,-41,1.4,33*,-7
O=C(Nc1ccncc1)c1ccc(NS(=O)(=O)c2cccc(F)c2)cc1,nt,nt,-23,0.85,5,1
COc1ccc(-c2nc3c(c(=O)[nH]c(=O)n3Cc3ccccc3)n2C)cc1,0,2,-20,-0.51,2,-6
CCOC(=O)N1CCC(NC(=O)C2CCN(c3nc(-c4ccc(OC)cc4)no3)CC2)CC1,66,-65,-20,-1.2,44*,-7
COC(=O)c1cc(NC(=O)c2c(F)c(F)c(F)c(F)c2F)cc(C(=O)OC)c1,nt,nt,-37,0.11,1,3
COc1ccc(-c2cc(C(F)(F)F)n3nc(C)cc3n2)cc1,-5,4,-65,-0.24,7,-8
O=C(Cc1cccs1)Nc1cc(SCCO)cc([N+](=O)[O-])c1,nt,nt,-9,-0.13,102*,-2
CCOC(=O)c1c(C2CC2)csc1NC(=O)COC(=O)c1ccc[n+]([O-])c1,nt,nt,-5,0.55,35,-3
SMILES,sEH inh,sEH activator,BB579 growth dn,SDO1 yeast rescue,Measles CPE,Yeast life ext
COc1ccc(CN(C)C2CCCCC2)c(C)c1C,10,-13,-26,0.96,16,-1
N=c1n(CCN2CCOCC2)c2ccccc2n1CC(=O)c1ccc(Cl)c(Cl)c1,-1,1,95*,-2.1,3,-28
CCNC(=O)c1ccccc1-c1nc(-c2ccccc2Cl)no1,-3,2,10,-0.35,35*,-19
CCOC(=O)N/N=C(/C)c1ccc([N+](=O)[O-])o1,6,-3,-15,0.29,83*,-7
COc1ccc(N2CCN(c3ncccn3)CC2)cc1,-7,6,-30,0.67,28*,-7
COc1ccc(N2CCN(C(=O)c3ccc(NS(=O)(=O)c4ccc(F)c(F)c4)cc3)CC2)cc1,2,-3,-85,0.52,20,-7
COc1ccc(C/C(C)=N/NC(=S)Nc2ccccc2)cc1,nt,nt,-32,0.91,12,-2
COc1ccc(CCNC(=O)CN2CCCc3ccccc32)cc1OC,-6,7,-47,0.57,45*,-10
Cc1cccc(C(=O)Nc2ccccc2SCC2CSc3nc4ccccc4c(=O)n32)c1 (stereo not drawn),-10,8,-31,-0.51,25*,-5
COc1ccc(NC(=S)N(CCCN2CCN(C)CC2)Cc2cccs2)cc1,nt,nt,-33,0.69,23,-1
Cc1cc(C(=O)CSc2n[nH]c(N)n2)c(C)n1-c1ccccc1,1,1,-78,-0.02,26*,-12
CC(=O)Nc1ccc(S(=O)(=O)n2cnc3ccccc32)cc1,14,-11,-17,-0.33,2,-2
CCNc1c(N)c(=O)oc2ccccc12,0,0,16,-0.03,11,-4
COc1ccccc1/C=C/C=N/n1c(-c2ccc(C)cc2)n[nH]c1=S,nt,nt,6,-1.4,8,-1
Cc1ccc2[nH]c(=O)c(CN(CC3CCCO3)C(=S)Nc3ccccc3)cc2c1 (stereo not drawn),nt,nt,-28,-1.1,3,-3
CN=C1S/C(=C\c2ccc(N3CCOCC3)cc2C)C(=O)N1C,nt,nt,-30,-0.08,13,-3
Cc1cc(OCc2ccc(C(=O)NN=C3CCCC3)cc2)ccc1Cl,nt,nt,97*,-2,13,-6
CCC(=O)Nc1ccc(N2CCN(C(=O)c3ccccc3C)CC2)cc1,-1,2,-51,-0.08,3,-11
COc1coc(C(O)CN)cc1=O (stereo not drawn),nt,nt,-42,1.4,1,-3
COc1cc(/C=C/C(=O)C2C(=O)C=C(C)OC2=O)cc(OC)c1O (stereo not drawn),nt,nt,-9,-0.3,10,64*
COc1ccc([C@@H]2Sc3cc(OC)ccc3N(CCN(C(C)C)C(C)C)C(=O)[C@H]2OC(C)=O)cc1,7,-4,-19,0.76,48*,nt
CCN1C(=O)C(NC(C)=O)c2cc(OC)ccc21 (stereo not drawn),3,-3,-16,2.5,8,-17
Cc1cccc(-c2nnc3n2N=C(c2ccccc2Br)CS3)c1,41,-42,-49,-1.9,9,-11
CC(C)CC(c1nnnn1C1CCCC1)N1CCN(c2ccccc2F)CC1 (stereo not drawn),2,0,0,-2.1,42*,-19
O=C(CC12CCC(CC1)C2)NCc1ccc2c(c1)OCO2,56,-56,-31,-0.01,2,nt
Cc1ccccc1C1C(C#N)=C2N=C(N)c3c(sc4c3CCCCC4)N2C2=C1C(=O)CCC2 (stereo not drawn),20,-18,-6,0.37,28,-15
Cc1nc(SCC(=O)N2CC(C)OC(C)C2)nc(C)c1C (stereo not drawn),-3,4,9,1.4,26*,-7
Cc1[nH]c(=O)[nH]c(=O)c1NC(=O)c1cccs1,2,0,-35,1.5,25*,-9

# From PubChem BioAssay
